Data taken from ChEMBL document CHEMBL5712920, “The histone methyltransferase inhibitor A-366 enhances hemoglobin expression in erythroleukemia cells upon co-exposure with chemical inducers in culture” (J Biol Res (Thessalon), 2021).
Calls of active or inactive are those of the source. No cut-off for these calls is given here.

Legend:
FLC clone 745 [1] = test: Induction of cell cycle arrest in HMBA-stimulated mouse FLC clone 745 cells assessed as accumulation cells at G1/G0 phase at 10^-6 M after 48 hrs by PI staining based flow cytometric analysis (reference value: 15.23%); type: functional; conditions: dose 1 10^-6M, at 1 µM
How it was run: (§1)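 MEL cells plated at 5 × 10^5 per well and synchronized by serum deprivation for 24 h. Cells then incubated with compound at 10−6 M, alone or with HMBA 5 × 10−3 M, for 24, 48 and 72 h. Fixed in 70% ethanol overnight at 4 °C, stained with propidium iodide, and DNA content measured by flow cytometry to assign subG1, G1, S, G2/M and >4N fractions.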

FLC clone 745 [2] = test: Induction of cell cycle arrest in mouse FLC clone 745 cells assessed as accumulation cells at G1/G0 phase at 10^-6 M after 48 hrs by PI staining based flow cytometric analysis (reference value: 25.43%); type: functional; conditions: dose 1 10^-6M, at 1 µM; how it was run: as §1
FLC clone 745 [3] = test: Induction of cell cycle arrest in HMBA-stimulated mouse FLC clone 745 cells assessed as accumulation cells at G1/G0 phase at 10^-6 M after 24 hrs by PI staining based flow cytometric analysis (reference value: 17.28%); type: functional; conditions: dose 1 10^-6M, at 1 µM; how it was run: as §1
FLC clone 745 [4] = test: Induction of cell cycle arrest in mouse FLC clone 745 cells assessed as accumulation cells at G1/G0 phase at 10^-6 M after 72 hrs by PI staining based flow cytometric analysis (reference value: 26.4%); type: functional; conditions: dose 1 10^-6M, at 1 µM; how it was run: as §1
FLC clone 745 [5] = test: Induction of cell cycle arrest in HMBA-stimulated mouse FLC clone 745 cells assessed as accumulation cells at > 4N phase at 10^-6 M after 48 hrs by PI staining based flow cytometric analysis (reference value: 2.83%); type: functional; conditions: dose 1 10^-6M, at 1 µM; how it was run: as §1
FLC clone 745 [6] = test: Induction of cell cycle arrest in HMBA-stimulated mouse FLC clone 745 cells assessed as accumulation cells at G2/M phase at 10^-6 M after 48 hrs by PI staining based flow cytometric analysis (reference value: 6.67%); type: functional; conditions: dose 1 10^-6M, at 1 µM; how it was run: as §1
FLC clone 745 [7] = test: Induction of cell cycle arrest in mouse FLC clone 745 cells assessed as accumulation cells at subG1 phase at 10^-6 M after 72 hrs by PI staining based flow cytometric analysis (reference value: 9.87%); type: functional; conditions: dose 1 10^-6M, at 1 µM; how it was run: as §1
FLC clone 745 [8] = test: Induction of cell cycle arrest in HMBA-stimulated mouse FLC clone 745 cells assessed as accumulation cells at subG1 phase at 10^-6 M after 72 hrs by PI staining based flow cytometric analysis (reference value: 58.77%); type: functional; conditions: dose 1 10^-6M, at 1 µM; how it was run: as §1
FLC clone 745 [9] = test: Inhibition of G9a/GLP in HMBA-stiumulated mouse FLC clone 745 cells assessed as increase in HBB protein expression at 10^-6 M after 48 hrs by Western blot analsysis; type: cell-based; conditions: dose 1.0 10^-6M
How it was run: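 MEL cells treated for 48 h with HMBA 5 × 10−3 M plus compound at 10−6 M. About 10^6 cells lysed in Tris/NaCl/2% SDS, sonicated, and protein quantified by BCA. 20 µg run on a 12% SDS-PAGE gel and transferred to PVDF. Membrane probed overnight at 4 °C with anti-hemoglobin β/γ/δ/ε, with β-tubulin as loading control, then HRP secondary for 1 h at room temperature.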

FLC clone 745 [10] = test: Induction of cell cycle arrest in HMBA-stimulated mouse FLC clone 745 cells assessed as accumulation cells at G2/M phase at 10^-6 M after 72 hrs by PI staining based flow cytometric analysis (reference value: 9.86%); type: functional; conditions: dose 1 10^-6M, at 1 µM; how it was run: as §1
FLC clone 745 [11] = test: Induction of cell cycle arrest in HMBA-stimulated mouse FLC clone 745 cells assessed as accumulation cells at G2/M phase at 10^-6 M after 24 hrs by PI staining based flow cytometric analysis (reference value: 9.52%); type: functional; conditions: dose 1 10^-6M, at 1 µM; how it was run: as §1
FLC clone 745 [12] = test: Induction of cell cycle arrest in mouse FLC clone 745 cells assessed as accumulation cells at G2/M phase at 10^-6 M after 48 hrs by PI staining based flow cytometric analysis (reference value: 28.15%); type: functional; conditions: dose 1 10^-6M, at 1 µM; how it was run: as §1
K562 [13] = test: Induction of apoptosis in human K562 cells assessed as effect on Bax mRNA expression level at 1 to 10 uM cells after 48 hrs by qPCR analysis; type: toxicity, cell-based; conditions: k562, 48 h, dose 1-10 µM
How it was run: (§2)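 K562 cells at 10^5 cells/ml grown without compound (control) or with 10−6 M or 10−5 M compound for 48 h. Total RNA isolated, then checked by gel electrophoresis and spectrophotometry. Transcripts quantified by qPCR.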

FLC clone 745 [14] = test: Induction of cell cycle arrest in mouse FLC clone 745 cells assessed as accumulation cells at S phase at 10^-6 M after 72 hrs by PI staining based flow cytometric analysis (reference value: 24.02%); type: functional; conditions: dose 1 10^-6M, at 1 µM; how it was run: as §1
K562 [15] = test: Induction of apoptosis in human K562 cells assessed as effect on Bcl-2 mRNA expression level at 1 to 10 uM cells after 48 hrs by qPCR analysis; type: toxicity, cell-based; conditions: k562, 48 h, dose 1-10 µM; how it was run: as §2
K562 [16] = test: Induction of apoptosis in human K562 cells assessed as effect on caspase-8 mRNA expression level at 1 to 10 uM cells after 48 hrs by qPCR analysis; type: toxicity, cell-based; conditions: k562, 48 h, dose 1-10 µM; how it was run: as §2

SMILES: COc1cc2c(cc1OCCCN1CCCC1)N=C(N)C21CCC1
- Activity (FLC clone 745 [1]): 11.73%
- Activity (FLC clone 745 [2]): 21%
- Activity (FLC clone 745 [3]): 12.13%
- Activity (FLC clone 745 [4]): 14.22%
- Activity (FLC clone 745 [5]): 3.08%
- Activity (FLC clone 745 [6]): 5.67%
- Activity (FLC clone 745 [7]): 39.53%
- Activity (FLC clone 745 [8]): 62.86%
- inhibition (FLC clone 745 [9]): Active
- Activity (FLC clone 745 [10]): 6.21%
- Activity (FLC clone 745 [11]): 6.93%
- Activity (FLC clone 745 [12]): 22.21%
- Activity (K562 [13]): Non-Toxic
- Activity (FLC clone 745 [14]): 23.1%
- Activity (K562 [15]): Non-Toxic
- Activity (K562 [16]): Non-Toxic
